The structures appear in SMILES notation.

This note sets out measurements from ChEMBL document CHEMBL3232881, “New orally active amino- and hydroxy-functionalized 11-azaartemisinins and their derivatives with high order of antimalarial activity against multidrug-resistant Plasmodium yoelii in Swiss mice” (2014).

Holding throughout (type): functional
In test [1] the test system is Plasmodium yoelii. In words: Antimalarial activity against chloroquine, mefloquine and halofantrine-resistant Plasmodium yoelii infected in Swiss mouse assessed as suppression of parasitemia at 24 mg/kg, po for 4 days by microscopic analysis relative to control. The procedure, abridged:
(§1)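 Swiss mice of either sex infected ip on day 0 with 1 × 10⁶ parasitized RBCs of multidrug-resistant P. yoelii nigeriensis, five per dose. Oral dosing in groundnut oil (0.1 mL) once daily days 0–3. Parasitemia read by microscopy on day 4. % suppression = [(C − T)/C] × 100 against untreated controls; 100% means no parasites in 50 oil-immersion fields.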

Test [2] has as its system Plasmodium yoelii. Kind of test: Antimalarial activity against chloroquine, mefloquine and halofantrine-resistant Plasmodium yoelii infected in Swiss mouse assessed as mouse survival at 24 mg/kg, po for 4 days measured on day 28 relative to control. Put shortly: (§2)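 P. yoelii nigeriensis (chloroquine-, mefloquine-, halofantrine-resistant) given ip as 1 × 10⁶ parasitized RBCs on day 0 to Swiss mice of either sex, five per dose. Compound in groundnut oil, 0.1 mL, given orally once daily days 0–3. Blood smears checked through day 28. Mice surviving beyond day 28 counted as protected, reported as % of five. β-Arteether as positive control.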

The test system of test [3] is Plasmodium yoelii. Kind of test: Antimalarial activity against chloroquine, mefloquine and halofantrine-resistant Plasmodium yoelii infected in Swiss mouse assessed as mouse survival at 12 mg/kg, po for 4 days measured on day 28 relative to control. The procedure, abridged: as §2
Test [4] has as its system Plasmodium yoelii. Kind of test: Antimalarial activity against chloroquine, mefloquine and halofantrine-resistant Plasmodium yoelii infected in Swiss mouse assessed as suppression of parasitemia at 12 mg/kg, po for 4 days by microscopic analysis relative to control. Put shortly: as §1
Test [5] relates to Plasmodium yoelii. Kind of test: Ratio of compound to beta-arteether for antimalarial activity against chloroquine, mefloquine and halofantrine-resistant Plasmodium yoelii infected in Swiss mouse assessed as mouse survival.
Test [6] deals with Plasmodium yoelii. In words: Antimalarial activity against chloroquine, mefloquine and halofantrine-resistant Plasmodium yoelii infected in Swiss mouse assessed as suppression of parasitemia at 6 mg/kg, po for 4 days by microscopic analysis relative to control. The procedure, abridged:
as §1

Test [7] deals with Plasmodium yoelii. Kind of test: Antimalarial activity against chloroquine, mefloquine and halofantrine-resistant Plasmodium yoelii infected in Swiss mouse assessed as mouse survival at 6 mg/kg, po for 4 days measured on day 28 relative to control. The procedure, abridged: as §2
Test [8] concerns Plasmodium yoelii. In words: Antimalarial activity against chloroquine, mefloquine and halofantrine-resistant Plasmodium yoelii infected in Swiss mouse assessed as mouse survival at 48 mg/kg, po for 4 days measured on day 28 relative to control. Put shortly:
as §2

Test [9] relates to Plasmodium yoelii. In words: Antimalarial activity against chloroquine, mefloquine and halofantrine-resistant Plasmodium yoelii infected in Swiss mouse assessed as suppression of parasitemia at 48 mg/kg, po for 4 days by microscopic analysis relative to control. Put shortly: as §1

In the case of `C[C@@H]1CC[C@H]2[C@@H](C)C(=O)N(N)[C@@H]3O[C@@]4(C)CC[C@@H]1[C@@]23OO4`, the Activity was found to be 100% in the test with Plasmodium yoelii [1] and 40% with Plasmodium yoelii [2].

For the compound `C[C@@H]1CC[C@H]2[C@@H](C)C(=O)N(O)[C@@H]3O[C@@]4(C)CC[C@@H]1[C@@]23OO4`, the Activity was found to be 54% with Plasmodium yoelii [1] and 0% in the test with Plasmodium yoelii [2].

`C[C@@H]1CC[C@H]2[C@@H](C)C(=O)N(NC(=O)c3ccccc3)[C@@H]3O[C@@]4(C)CC[C@@H]1[C@@]23OO4`: the Activity in the test on Plasmodium yoelii [1] was found to be 100%; in the test on Plasmodium yoelii [3] it was 0%; in the test on Plasmodium yoelii [4], 62%; with Plasmodium yoelii [2], 100%.

Consider `C[C@@H]1CC[C@H]2[C@@H](C)C(=O)N(NC(=O)c3ccc(Br)cc3)[C@@H]3O[C@@]4(C)CC[C@@H]1[C@@]23OO4`, for which the Activity in the test with Plasmodium yoelii [1] came out at 100%; with Plasmodium yoelii [3], 0%; in the test on Plasmodium yoelii [4], 100%; with Plasmodium yoelii [2], 100%.

Regarding `C[C@@H]1CC[C@H]2[C@@H](C)C(=O)N(NC(=O)c3ccc(C(F)(F)F)cc3)[C@@H]3O[C@@]4(C)CC[C@@H]1[C@@]23OO4`, the Activity with Plasmodium yoelii [1] is listed as 100%; in the test with Plasmodium yoelii [3], 20%; in the test on Plasmodium yoelii [4], 100%; with Plasmodium yoelii [2], 100%.

As to `C[C@@H]1CC[C@H]2[C@@H](C)C(=O)N(NC(=O)C34CC5CC(CC(C5)C3)C4)[C@@H]3O[C@@]4(C)CC[C@@H]1[C@@]23OO4`, the Activity with Plasmodium yoelii [1] was 100%; in the test on Plasmodium yoelii [2] it was 60%.

In the case of `C[C@@H]1CC[C@H]2[C@@H](C)C(=O)N(NC(=O)C3c4ccccc4-c4ccccc43)[C@@H]3O[C@@]4(C)CC[C@@H]1[C@@]23OO4`, the Activity in the test with Plasmodium yoelii [1] came out at 100%; in the test with Plasmodium yoelii [2], 60%.

On to `C[C@@H]1CC[C@H]2[C@@H](C)C(=O)N(NC(=O)c3ccc(-c4ccccc4)cc3)[C@@H]3O[C@@]4(C)CC[C@@H]1[C@@]23OO4`, for which the Activity in the test on Plasmodium yoelii [1] is recorded as 100%; in the test on Plasmodium yoelii [3], 100%; in the test on Plasmodium yoelii [4], 100%; in the test on Plasmodium yoelii [2], 100%; in the test on Plasmodium yoelii [6], 94%; in the test with Plasmodium yoelii [7] it was 0%. The Ratio with Plasmodium yoelii [5] amounted to 4.

For the compound `C[C@@H]1CC[C@H]2[C@@H](C)C(=O)N(NC(=O)CC34CC5CC(CC(C5)C3)C4)[C@@H]3O[C@@]4(C)CC[C@@H]1[C@@]23OO4`, the Activity with Plasmodium yoelii [1] is 100%; in the test on Plasmodium yoelii [2] it was 60%.

For the compound `C[C@@H]1CC[C@H]2[C@@H](C)C(=O)N(/N=C/c3ccccc3)[C@@H]3O[C@@]4(C)CC[C@@H]1[C@@]23OO4`, the Activity in the test on Plasmodium yoelii [1] came out at 100%; in the test on Plasmodium yoelii [2], 40%.

Turning to `Cc1ccc(/C=N/N2C(=O)[C@H](C)[C@@H]3CC[C@@H](C)[C@@H]4CC[C@@]5(C)OO[C@]43[C@H]2O5)cc1`, the Activity was 100% with Plasmodium yoelii [1]; 100% with Plasmodium yoelii [3]; 100% with Plasmodium yoelii [4]; 100% with Plasmodium yoelii [2]; 66% in the test with Plasmodium yoelii [6]; 0% in the test with Plasmodium yoelii [7]. Besides, the Ratio with Plasmodium yoelii [5] worked out at 4.

For `C[C@@H]1CC[C@H]2[C@@H](C)C(=O)N(/N=C/c3ccc(Cl)cc3)[C@@H]3O[C@@]4(C)CC[C@@H]1[C@@]23OO4`, the values for the Activity in the test with Plasmodium yoelii [1] and in the test with Plasmodium yoelii [2] were 100% and 20%, respectively.

On to `C[C@@H]1CC[C@H]2[C@@H](C)C(=O)N(/N=C/c3ccc(F)cc3)[C@@H]3O[C@@]4(C)CC[C@@H]1[C@@]23OO4`, for which the figures for the Activity with Plasmodium yoelii [1] and in the test with Plasmodium yoelii [2] were 100% and 40%, respectively.

Regarding `C[C@@H]1CC[C@H]2[C@@H](C)C(=O)N(/N=C/c3ccc(C(F)(F)F)cc3)[C@@H]3O[C@@]4(C)CC[C@@H]1[C@@]23OO4`, the Activity with Plasmodium yoelii [1] is given as 100%; in the test on Plasmodium yoelii [3] it was 100%; with Plasmodium yoelii [4], 100%; in the test with Plasmodium yoelii [2], 100%; with Plasmodium yoelii [6] it was 99%; in the test with Plasmodium yoelii [7], 0%. Also, the Ratio with Plasmodium yoelii [5] is 4.

On to `C[C@@H]1CC[C@H]2[C@@H](C)C(=O)N(/N=C/c3ccc(-c4ccccc4)cc3)[C@@H]3O[C@@]4(C)CC[C@@H]1[C@@]23OO4`, for which the Activity in the test on Plasmodium yoelii [1] is given as 100%; in the test on Plasmodium yoelii [3], 100%; in the test with Plasmodium yoelii [4], 100%; in the test with Plasmodium yoelii [2] it was 100%; with Plasmodium yoelii [6], 100%; in the test on Plasmodium yoelii [7] it was 80%. Further, the Ratio in the test on Plasmodium yoelii [5] was 4.

Consider `C[C@@H]1CC[C@H]2[C@@H](C)C(=O)N(/N=C/c3ccc4c(c3)Cc3ccccc3-4)[C@@H]3O[C@@]4(C)CC[C@@H]1[C@@]23OO4`, for which the Activity was 100% in the test on Plasmodium yoelii [1]; 100% in the test on Plasmodium yoelii [3]; 100% with Plasmodium yoelii [4]; 100% with Plasmodium yoelii [2]; 66% with Plasmodium yoelii [6]; 0% with Plasmodium yoelii [7]. The Ratio in the test with Plasmodium yoelii [5] was found to be 4.

On to `C[C@@H]1CC[C@H]2[C@@H](C)C(=O)N(NCc3ccccc3)[C@@H]3O[C@@]4(C)CC[C@@H]1[C@@]23OO4`, for which the Activity in the test with Plasmodium yoelii [1] was found to be 100%; in the test on Plasmodium yoelii [3], 0%; in the test on Plasmodium yoelii [4], 100%; with Plasmodium yoelii [2], 100%.

For the compound `Cc1ccc(CNN2C(=O)[C@H](C)[C@@H]3CC[C@@H](C)[C@@H]4CC[C@@]5(C)OO[C@]43[C@H]2O5)cc1`, the Activity with Plasmodium yoelii [1] worked out at 100%; with Plasmodium yoelii [3], 0%; in the test on Plasmodium yoelii [4], 74%; in the test on Plasmodium yoelii [2] it was 60%.

With `C[C@@H]1CC[C@H]2[C@@H](C)C(=O)N(NCc3ccc(Cl)cc3)[C@@H]3O[C@@]4(C)CC[C@@H]1[C@@]23OO4`, the Activity in the test with Plasmodium yoelii [1] amounted to 100%; in the test with Plasmodium yoelii [3], 80%; in the test with Plasmodium yoelii [4], 100%; in the test on Plasmodium yoelii [2], 100%.

On to `C[C@@H]1CC[C@H]2[C@@H](C)C(=O)N(NCc3ccc(F)cc3)[C@@H]3O[C@@]4(C)CC[C@@H]1[C@@]23OO4`, for which the Activity with Plasmodium yoelii [1] is on record as 100%; in the test on Plasmodium yoelii [3] it was 20%; in the test with Plasmodium yoelii [4], 100%; in the test with Plasmodium yoelii [2], 100%.

Consider `C[C@@H]1CC[C@H]2[C@@H](C)C(=O)N(NCc3ccc(C(F)(F)F)cc3)[C@@H]3O[C@@]4(C)CC[C@@H]1[C@@]23OO4`, for which the Activity in the test on Plasmodium yoelii [1] amounted to 100%; with Plasmodium yoelii [3], 20%; in the test on Plasmodium yoelii [4], 100%; with Plasmodium yoelii [2] it was 100%.

Consider `C[C@@H]1CC[C@H]2[C@@H](C)C(=O)N(NCc3ccc(-c4ccccc4)cc3)[C@@H]3O[C@@]4(C)CC[C@@H]1[C@@]23OO4`, for which the Activity came to 100% with Plasmodium yoelii [1]; 100% in the test with Plasmodium yoelii [3]; 100% in the test on Plasmodium yoelii [4]; 100% in the test on Plasmodium yoelii [2]; 100% with Plasmodium yoelii [6]; 20% with Plasmodium yoelii [7]. Besides, the Ratio in the test with Plasmodium yoelii [5] was 4.

With `C[C@@H]1CC[C@H]2[C@@H](C)C(=O)N(NCc3ccc4c(c3)Cc3ccccc3-4)[C@@H]3O[C@@]4(C)CC[C@@H]1[C@@]23OO4`, the Activity in the test on Plasmodium yoelii [1] is 100%; with Plasmodium yoelii [3], 40%; with Plasmodium yoelii [4], 100%; in the test with Plasmodium yoelii [2] it was 100%.

Regarding `C[C@@H]1CC[C@H]2[C@@H](C)C(=O)N(OCc3ccccc3)[C@@H]3O[C@@]4(C)CC[C@@H]1[C@@]23OO4`, the Activity is listed as 100% in the test with Plasmodium yoelii [1], 80% with Plasmodium yoelii [3], 100% in the test on Plasmodium yoelii [4] and 100% in the test with Plasmodium yoelii [2].

Turning to `C[C@@H]1CC[C@H]2[C@@H](C)C(=O)N(OCc3ccccc3F)[C@@H]3O[C@@]4(C)CC[C@@H]1[C@@]23OO4`, the Activity in the test with Plasmodium yoelii [1] is 100%; in the test with Plasmodium yoelii [3], 0%; in the test with Plasmodium yoelii [4], 89%; in the test on Plasmodium yoelii [2], 100%.

For the compound `C[C@@H]1CC[C@H]2[C@@H](C)C(=O)N(OCc3ccc(-c4ccccc4)cc3)[C@@H]3O[C@@]4(C)CC[C@@H]1[C@@]23OO4`, the Activity in the test on Plasmodium yoelii [1] is listed as 100%; with Plasmodium yoelii [3] it was 60%; in the test on Plasmodium yoelii [4] it was 100%; in the test with Plasmodium yoelii [2], 100%.

Take `CCO[C@H]1O[C@@H]2O[C@@]3(C)CC[C@H]4[C@H](C)CC[C@@H]([C@H]1C)[C@@]24OO3` [ARTEMOTIL]: the Activity is listed as 100% with Plasmodium yoelii [8], 100% in the test with Plasmodium yoelii [1], 100% in the test on Plasmodium yoelii [9] and 20% in the test on Plasmodium yoelii [2].
